A1 apoptosis 2: A1 inhibition read as caspase activation; 24,000 tested, under 10 active; AID 2465; MEF A1-2A-BIM cells, caspase-Glo luminescence, 3 h; percent of clofoctol response, DMSO zero; caspase activation, % (concentration not given with the values); in the data active means caspase activation above about 5.9%
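Test system – A1-2A-BIM-expressing MEF cells · Input – 2500 cells/well · Medium – RPMI-1640 growth medium with 10% FBS · Compound dosing – 50 nL pinned compound · Timing – 3 h compound exposure at 37 °C · Technique – Caspase-Glo luminescence (DEVD substrate) · Evaluation – Caspase-3/7 activity from luminescence increase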
T cruzi HTS: inhibitors of intracellular Trypanosoma cruzi. intracellular Trypanosoma cruzi in host cells, plate reader. activity score (inhibition), % at 5.01 µM. 4.9% of 22,000 active. AID 651903; in the data active means activity score above about 55%;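 further: parasites and compound incubated about four days before reading; 0% = median of neutral control wells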
INS-1E rescue: INS-1E beta cell protection from cytokine death. AID 488910. protection from cytokine-induced ATP loss, % at 10 µM. INS-1E cytokine-induced death, ATP luminescence, 48 h; normalised: neutral wells 0, positive control 100. 0.1% of 20,000 active;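 active means mean replicate protection from cytokine-induced ATP loss at least 50% and at least 75% of replicates each reaching 50%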
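Material: INS-1E rat cells; Quantity: 8000 cells/well; Buffer or medium: phenol-red-free RPMI with 5% fetal bovine serum; Probe or stimulus: cytokine cocktail of IFN-γ, TNF-α and IL-1β; Compound dosing: single test concentration per compound, delivered by pin transfer; Incubation: 48 h co-treatment, 10 min post-lysis read; Signal: CellTiter-Glo luminescence.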
Starred values were filed as active, the others as inactive; · = no result shown. This excerpt belongs to a sample that is enriched for hits.

SMILES | A1 apoptosis 2 | T cruzi HTS | INS-1E rescue
C[C@H](CO)N1C[C@H](C)[C@H](CN(C)C(=O)Nc2cccc3ccccc23)Oc2ncc(-c3cccc(C(F)(F)F)c3)cc2C1=O | · | 62* | ·
C[C@@H]1CN([C@@H](C)CO)C(=O)Cc2cc(NC(=O)C3CC3)ccc2O[C@@H]1CN(C)Cc1ccc(C(=O)Nc2ccccc2N)cc1 | · | 58* | -8
NC(=O)COc1ccccc1/C=N/NC(=O)c1ccccc1O | -1 | -34 | -4
C[C@H](CO)N1C[C@H](C)[C@H](CN(C)C(=O)Nc2ccc(C(F)(F)F)cc2)Oc2ccc(NC(=O)Nc3ccc(C(F)(F)F)cc3)cc2C1=O | · | 74* | -20
C[C@H]1CN([C@@H](C)CO)C(=O)Cc2cc(NC(=O)Nc3ccc4c(c3)OCO4)ccc2O[C@@H]1CN(C)Cc1ccc(C(=O)Nc2ccccc2N)cc1 | 0 | 56* | -10
C[C@@H]1CN([C@H](C)CO)C(=O)c2cccc(NC(=O)Nc3cccc4ccccc34)c2O[C@@H]1CN(C)Cc1ccc(Cl)c(Cl)c1 | 0 | 12 | -19
C[C@H](CO)N1C[C@H](C)[C@@H](CN(C)S(=O)(=O)c2cccs2)OCCCC[C@H](C)Oc2ccc(NC(=O)Nc3ccc(C(F)(F)F)cc3)cc2C1=O | -1 | · | ·
Cc1ccc(S(=O)(=O)Nc2ccc3c(c2)C(=O)N([C@H](C)CO)C[C@H](C)[C@@H](CN(C)C(=O)Nc2ccc(C(F)(F)F)cc2)OCCCC[C@@H](C)O3)cc1 | 0 | 75* | -16
C[C@H]1CN([C@@H](C)CO)C(=O)c2cccc(NC(=O)c3ccncc3)c2O[C@@H]1CN(C)Cc1ccc(Cl)c(Cl)c1 | -2 | 77* | -10
Cc1ccc(S(=O)(=O)Nc2ccc3c(c2)C(=O)N([C@H](C)CO)C[C@H](C)[C@@H](CN(C)Cc2ccc(-c4ccccc4)cc2)O3)cc1 | · | -23 | -3
C[C@@H]1CN([C@H](C)CO)C(=O)c2cccc(NC(=O)c3ccc(-c4nccs4)cc3)c2O[C@H]1CN(C)Cc1ccc(Oc2ccccc2)cc1 | 0 | 81* | -22
C[C@H](CO)N1C[C@H](C)[C@H](CN(C)C(=O)Nc2ccccc2)Oc2ncc(C#Cc3ccc(C(F)(F)F)cc3)cc2C1=O | 0 | 83* | ·
C[C@H](CO)N1C[C@H](C)[C@H](CN(C)Cc2ccc(C(F)(F)F)cc2)Oc2ccc(NC(=O)Nc3ccc(C(F)(F)F)cc3)cc2CC1=O | 6.6* | 72* | -69
C[C@@H]1CCCCO[C@H](CN(C)Cc2ccc(Cl)c(Cl)c2)[C@H](C)CN([C@@H](C)CO)C(=O)c2cc(NC(=O)Nc3ccc(F)cc3)ccc2O1 | -2 | · | ·
C[C@H](CO)N1C[C@H](C)[C@H](CN(C)C(=O)Nc2ccc3c(c2)OCO3)Oc2c(NC(=O)Nc3ccc(C(F)(F)F)cc3)cccc2C1=O | 1 | 63* | -46
O=C(CCCCCC(=O)Nc1ccccc1O)N/N=C/c1ccc(Br)cc1 | · | -1 | 0
C[C@@H]1CCCCO[C@H](CN(C)Cc2ccccc2)[C@@H](C)CN([C@H](C)CO)C(=O)c2cc(NC(=O)Nc3ccc(F)cc3)ccc2O1 | -1 | -1 | -3
C[C@@H]1CN([C@H](C)CO)C(=O)Cc2cc(NS(=O)(=O)c3ccc(Cl)cc3)ccc2O[C@@H]1CN(C)Cc1ccc(C(F)(F)F)cc1 | 0 | 54 | -19
C=CCOC(=O)[C@H]1[C@@H]2C(=O)O[C@@H](c3ccccc3)[C@@H](c3ccccc3)N2[C@@H](c2ccc(OCCOC(=O)[C@@H]3C[C@@H]4C(=O)N5CCC[C@H]5C(=O)N4[C@@H]3c3cccc(OCCO)c3)cc2)[C@]12C(=O)Nc1ccc(I)cc12 | 1 | · | ·
O=C(N/N=C/c1cc(O)ccc1[N+](=O)[O-])c1ccccc1O | -4 | 2 | -38
C[C@@H]1CN([C@@H](C)CO)C(=O)Cc2cc(NC(=O)Nc3ccccc3)ccc2O[C@@H]1CN(C)Cc1ccc(Oc2ccccc2)cc1 | · | 81* | -74
O=C(CCCCCCC(=O)Nc1ccccc1O)N/N=C/c1ccc(-c2ccccc2)c(F)c1 | · | 17 | 5
COc1ccc(COC[C@@]23Oc4ccccc4[C@@H](NC(=O)N2C)[C@H]3COC(=O)c2ccccc2)cc1 | 1 | · | ·
CC(C)(C)/C=N/NC(=O)CCCCCCC(=O)Nc1ccccc1O | 0 | -1 | 3
O=C(O)CCCCCC(=O)N/N=C/c1ccc(Br)s1 | · | -16 | 11
SMILES | A1 apoptosis 2 | T cruzi HTS | INS-1E rescue
C[C@@H]1CN([C@@H](C)CO)C(=O)Cc2cc(NC(=O)Nc3ccccc3)ccc2O[C@H]1CN(C)Cc1ccc(Oc2ccccc2)cc1 | 1 | · | ·
O=S(=O)(N[C@@H]1CCCN(Cc2ccc(OCCO)cc2)C1)c1ccc(Cl)cc1 | 0 | · | ·
C[C@@H]1CCCCO[C@H](CN(C)S(=O)(=O)c2ccccc2)[C@@H](C)CN([C@@H](C)CO)C(=O)c2cc(NC(=O)Nc3ccc(C(F)(F)F)cc3)ccc2O1 | 1 | · | ·
C[C@@H]1CN([C@@H](C)CO)C(=O)c2cccc(NC(=O)Nc3ccc(C(F)(F)F)cc3)c2O[C@H]1CN(C)S(=O)(=O)c1ccc(F)cc1 | 1 | 33 | -7
C[C@@H]1CN([C@@H](C)CO)C(=O)c2cccc(NC(=O)Nc3ccc(C(F)(F)F)cc3)c2O[C@@H]1CN(C)C(=O)Nc1ccc(C(F)(F)F)cc1 | · | 88* | -108
C[C@H](CO)N1C[C@H](C)[C@H](CN(C)C(=O)Nc2ccc(C(F)(F)F)cc2)Oc2ccc(NC(=O)Nc3cccc4ccccc34)cc2C1=O | · | 26 | -42
C[C@@H]1CCCCO[C@@H](CN(C)Cc2ccc(C(=O)Nc3ccccc3N)cc2)[C@@H](C)CN([C@H](C)CO)C(=O)c2cc(NS(C)(=O)=O)ccc2O1 | 0 | 56* | -15
Cc1ccc(O)c(/C=N/NC(=O)c2ccccc2O)c1 | · | 44 | -135
O=C(N/N=C/c1ccc(Br)s1)c1ccccc1O | -9 | -15 | -118
COc1cccc(S(=O)(=O)N(C)C[C@@H]2Oc3ncc(-c4cccc(C(F)(F)F)c4)cc3C(=O)N([C@H](C)CO)C[C@@H]2C)c1 | · | 57* | ·
O=C(NO)c1ccc(C(=O)N/N=C/c2ccc([N+](=O)[O-])s2)cc1 | 0 | 38 | 16
COc1ccc(Br)cc1/C=N/NC(=O)CCCCCCC(=O)Nc1ccccc1O | 1 | 3 | 11
C[C@@H]1CN([C@H](C)CO)C(=O)Cc2cc(NC(=O)Cc3cn(C)c4ccccc34)ccc2O[C@H]1CN(C)Cc1ccc(-c2ccccc2)cc1 | 0 | 64* | -3
COc1ccc(NCc2ccc(C(=O)Nc3ccccc3[N+](=O)[O-])cc2)cc1OC | -3 | · | ·
O=C(O)CCCCCC(=O)N/N=C/c1nccs1 | 0 | -16 | -3
C=CCOC(=O)[C@H]1[C@@H]2C(=O)O[C@@H](c3ccccc3)[C@@H](c3ccccc3)N2[C@@H](c2ccc(OCCOC(=O)[C@@H]3C[C@@H]4C(=O)NCC(=O)N4[C@@H]3c3ccc(O)cc3)cc2)[C@]12C(=O)Nc1ccccc12 | 1 | · | ·
